Assay outcomes from PubChem BioAssay.
GASC1 inh – KDM4C (human) demethylase inhibition. GST-KDM4C 2-372, H3K9me3 peptide, LANCE TR-FRET. inhibition, % at 12.5 µM. 96,000 tested, 0.15% active;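 active = mean replicate inhibition above about 25%, with at least 55% of replicates also reaching it, limit read from the data, passing the limit was not always enough; inconclusive = only one of those two conditions met; inactive = neither condition met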
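Test system: N-terminal GST-fused human GASC-1 (KDM4C) fragment, residues 2-372; quantity: GASC-1 enzyme at 10 nM final in reaction; dosing: single dose; schedule: 30 min demethylation and 1 h detection at room temperature; signal: LANCE TR-FRET, excitation 340 nm, emissions 618 and 671 nm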
T cruzi growth-1 – blocks T. cruzi growth in NIH3T3 culture. T. cruzi beta-gal in NIH3T3, GalScreen luminescence, 90 h. inhibition, % at 8.34 µM. 77,000 tested, 5.9% active. AID 624255;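 active = mean inhibition above about 93%, with at least 55% of replicates each passing it, limit read from the data, passing the limit was not always enough; inconclusive = only one of those two conditions holds; inactive = neither condition holds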
Pf Dd2 inh – blocks growth of Plasmodium falciparum Dd2 parasites; AID 1159554; P. falciparum Dd2 growth, SYBR Green, 72 h; stronger effect = lower value; 94,000 tested, 2.3% active; activity change, % at 10 µM; in the data active = activity change below about -80%; inconclusive = no clear call, values can overlap the other calls
IDH1 R132H inh – blocks human IDH1 R132H reductase activity; diaphorase/resazurin fluorescence, 60 min; inhibition, % at 10 µM; O75874; 70,000 tested, 0.18% active; AID 624101; in the data active = inhibition above about 34%; inconclusive = no clear call, values can overlap the other calls; inactive = below about 11%;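 also: 0% = DMSO and 100% = no enzyme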
Target sequence (O75874 whole entry R132H): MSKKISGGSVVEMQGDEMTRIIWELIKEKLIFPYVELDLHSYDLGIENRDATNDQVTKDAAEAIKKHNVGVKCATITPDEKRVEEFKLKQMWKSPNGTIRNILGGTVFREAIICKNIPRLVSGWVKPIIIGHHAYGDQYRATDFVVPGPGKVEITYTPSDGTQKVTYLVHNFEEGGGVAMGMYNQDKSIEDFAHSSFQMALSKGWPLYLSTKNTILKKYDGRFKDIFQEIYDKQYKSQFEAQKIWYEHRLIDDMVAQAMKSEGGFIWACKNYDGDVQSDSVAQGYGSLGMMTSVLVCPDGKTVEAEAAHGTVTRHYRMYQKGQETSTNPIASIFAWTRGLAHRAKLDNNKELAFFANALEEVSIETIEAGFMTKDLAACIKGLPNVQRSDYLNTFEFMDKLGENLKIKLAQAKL
T cruzi growth-2 – blocks T. cruzi growth in NIH3T3 host cells; AID 651739; inhibition, % at 8.35 µM; shares compounds with T cruzi growth-1; T. cruzi beta-gal in NIH3T3, GalScreen luminescence, 90 h; 5,600 tested, 72% active;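 active = mean replicate inhibition above about 95% and at least 55% of replicates individually reaching it, limit read from the data; inconclusive = only one of the two criteria is met; inactive = neither criterion is met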
T cruzi growth-3 – Trypanosoma cruzi proliferation inhibition | shares compounds with T cruzi growth-1 | T. cruzi beta-gal in NIH3T3, GalScreen luminescence, 90 h | inhibition, % at 2.09 µM | 5,600 tested, 21% active;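 active = mean inhibition above about 95%, with at least 55% of replicates also reaching it, limit read from the data; inconclusive = meets just one of the two conditions; inactive = meets neither condition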;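 also: plate controls were neutral control median for no effect and positive control median for full effect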
3T3 cytotox – cytotoxicity in mouse NIH/3T3 fibroblasts | AID 651742 | 5,600 tested, 14% active | NIH/3T3 viability, CellTiter-Glo ATP luminescence, 90 h | shares compounds with T cruzi growth-1 | cytotoxicity (signal decrease), % at 8.35 µM;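 active = mean signal decrease across replicates above about 35% based on untreated-well scatter, with enough replicates individually passing, limit read from the data; inconclusive = no rule stated though some were filed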;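 also: 0% = median of neutral control wells and 100% = median of positive control wells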
NIH3T3 tox 2 – NIH/3T3 (mouse) viability loss; shares compounds with T cruzi growth-1; NIH/3T3 viability, CellTiter-Glo ATP luminescence, 90 h; inhibition, % at 24.9 µM; 5,600 tested, 56% active; AID 651744;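 active = mean loss of cell viability signal at or above a set limit, and enough replicates individually reaching it; inconclusive = meets only the mean limit or only the replicate share; inactive = meets neither condition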;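 also: 0% = median of neutral control wells and 100% = median of positive control wells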
An asterisk follows results filed as active; u = inconclusive; x = no result shown; ! = not confirmed by another sample. Hits are enriched below; roughly 5.8% of the tested compounds scored in any of these assays.

SMILES	GASC1 inh	T cruzi growth-1	Pf Dd2 inh	IDH1 R132H inh	T cruzi growth-2	T cruzi growth-3	3T3 cytotox	NIH3T3 tox 2
COc1ccc(C#Cc2ccc([C@@H]3[C@@H](CO)N4CCCCN(C(=O)Nc5ccc(F)cc5)C[C@@H]34)cc2)cc1	-1.5	112.5*	-29.3	x	102.2*	105.6*	3.7	103.6*
COC(=O)C[C@H]1C=C[C@@H](NC(=O)Nc2ccc(C(F)(F)F)cc2)[C@H](CO)O1	-0.6	-36.1	6.9	0.2	x	x	x	x
COc1ccc(NC(=O)Nc2ccc3c(c2)C(=O)N([C@H](C)CO)C[C@H](C)[C@H](CN(C)S(=O)(=O)c2cccs2)OCCCC[C@H](C)O3)cc1	0.1	102.8*	-26.5	1.9	107.3*	38.1	6.0	29.8*
O=C(NCCN1CCCCC1)[C@@H]1[C@@H](CO)[C@@H]2Cn3c(cccc3=O)[C@H]1N2C(=O)C1CCCCC1	-1.5	62.7	9.2	x	x	x	x	x
CO[C@@H]1CN(C)C(=O)c2ccc(NS(C)(=O)=O)cc2OC[C@H](C)N(C(=O)CC2CC2)C[C@H]1C	-0.5	-42.9	-15.9	0.0	x	x	x	x
COc1ccc(C#Cc2ccc3c(c2)[C@@H]2[C@@H](CCN2C(=O)c2ccccn2)[C@@H](CO)N3)cc1	0.2	75.2	-62.0	x	x	x	x	x
CCC(=O)N1CCCCN2[C@H](C1)[C@H](c1ccc(C#Cc3ccccc3F)cc1)[C@@H]2CO	-0.5	u	-18.5	x	74.0	29.2	40.2*	94.8*
C[C@H](CO)N1C[C@H](C)[C@@H](CN(C)Cc2ccccc2)Oc2cc(C3=CCCCC3)ccc2S1(=O)=O	0.3	115.6*	-57.4	0.2	100.5*	101.1*	45.5*	105.0*
CN1C(=O)c2cc(NC(=O)Cc3cccs3)ccc2OC[C@@H]2O[C@@H](CC(=O)N[C@H]3CCN(Cc4ccccc4)C3)CC[C@H]21	-2.1	82.2	x	x	x	x	x	x
COc1ccc(CN(C)C[C@@H]2OCCCC[C@@H](C)Oc3ccc(NC(=O)Nc4ccccc4)cc3C(=O)N([C@H](C)CO)C[C@H]2C)cc1	-1.8	110.5*	-63.4	x	u	91.1	27.8	104.2*
C[C@@H]1CN([C@@H](C)CO)C(=O)c2cc(C#CCN(C)C)cnc2O[C@H]1CN(C)Cc1ccc(-c2ccccc2)cc1	2.9	102.4*	-61.2	-10.3	108.6*	116.4*!	39.9*	103.5*
C[C@@H]1CN([C@H](C)CO)C(=O)c2cc(NS(=O)(=O)c3ccc(Cl)cc3)ccc2O[C@@H](C)CCCCO[C@H]1CN(C)C(=O)Nc1ccc2c(c1)OCO2	-0.2	x	-27.9	1.6	x	x	x	x
OC[C@H]1[C@H](c2ccc(-c3ccccc3)cc2)[C@@H]2CN(Cc3cncnc3)CCCCN12	-0.8	106.6*	-40.3	x	103.0*	94.1	22.8	34.5*
CCC(=O)N1CC(=O)N2[C@H](CO)[C@@H](c3ccc(C#Cc4cccnc4)cc3)[C@H]2C1	-0.9	x	-53.0	x	x	x	x	x
O=C(Nc1ccc(F)cc1)N1CCCCN2[C@H](CO)[C@H](c3ccc(-c4cccc(F)c4)cc3)[C@@H]2C1	-3.4	117.8*	-3.1	x	108.2*	85.1	16.7	71.8*
COc1ccc(S(=O)(=O)Nc2cccc3c2O[C@H](CN(C)Cc2ccc(C(=O)O)cc2)[C@@H](C)CN([C@H](C)CO)C3=O)cc1	0.2	-17.5	10.0	0.9	x	x	x	x
COc1ccc(-c2ccc3c(c2)O[C@@H](CN(C)C(=O)Nc2ccccc2F)[C@@H](C)CN([C@@H](C)CO)S3(=O)=O)cc1	-1.0	79.5	-77.5	-1.0	x	x	x	x
O=C(Nc1ccccc1)N1CCCCN2[C@@H](CO)[C@@H](c3ccc(C#CC4CC4)cc3)[C@@H]2C1	-0.7	50.7	-16.3	x	x	x	x	x
CCN(C[C@@H]1[C@@H](c2ccccc2)[C@H](CO)N1C(=O)C1CC1)C(=O)NC1CCCC1	1.1	96.6*	10.7	x	52.4	31.5	-1.2	26.0
C[C@H](CO)N1C[C@H](C)[C@@H](CN(C)Cc2ccc3c(c2)OCO3)Oc2ncc(/C=C/c3ccccc3)cc2C1=O	7.2	92.3	-58.9	-2.5	x	x	x	x
OC[C@@H]1Nc2ccc(-c3ccccc3)cc2[C@@H]2[C@H]1CCN2Cc1ccc(F)cc1	1.4	75.4	-71.3	x	x	x	x	x
Cc1ccc(S(=O)(=O)N(C)C[C@H]2Oc3ccc(NC(=O)Nc4cccc5ccccc45)cc3C(=O)N([C@@H](C)CO)C[C@H]2C)cc1	1.2	86.8	2.2	0.9	x	x	x	x
O=S(=O)(Cc1ccccc1)N1CCCCN2[C@H](CO)[C@H](c3ccc(-c4ccccc4)cc3)[C@H]2C1	-0.7	106.4*	-42.2	x	98.1*	63.3	54.1*	104.0*
CN(C)CC#Cc1ccc([C@@H]2[C@@H](CO)N3CCCCN(C(=O)Nc4ccc(F)cc4)C[C@@H]23)cc1	4.3	u	-19.6	x	106.2*	81.6	1.6	u
C[C@@H]1CN([C@H](C)CO)C(=O)c2cccc(NC(=O)c3nc4ccccc4s3)c2O[C@@H]1CN(C)C(=O)Nc1ccc(C(F)(F)F)cc1	-1.4	79.8	-65.2	x	x	x	x	x
SMILES	GASC1 inh	T cruzi growth-1	Pf Dd2 inh	IDH1 R132H inh	T cruzi growth-2	T cruzi growth-3	3T3 cytotox	NIH3T3 tox 2
CC(C)NC(=O)N1[C@H](C(=O)N2CCC(Cc3ccccc3)CC2)[C@@H](CO)[C@@H]2Cn3c(cccc3=O)[C@@H]21	-1.5	7.0	-35.0	x	x	x	x	x
O=C(Nc1ccc(F)cc1)N1CCCCN2[C@@H](CO)[C@H](c3ccc(-c4cccc(F)c4)cc3)[C@@H]2C1	0.6	106.2*	-30.0	x	95.3*	79.6	119.5*	103.3*
C[C@H](CO)N1C[C@H](C)[C@@H](CN(C)S(=O)(=O)c2ccc(F)cc2)Oc2cc(-c3cccc(F)c3)ccc2S1(=O)=O	-1.6	118.3*	-71.1	x	96.9*	103.8*	38.9*	41.8*
COc1ccc(S(=O)(=O)Nc2cccc3c2O[C@H](CN(C)Cc2ccc(Cl)c(Cl)c2)[C@H](C)CN([C@H](C)CO)C3=O)cc1	3.4	-12.2	27.3	-1.3	x	x	x	x
C[C@@H]1CN([C@H](C)CO)S(=O)(=O)c2ccc(C3=CCCC3)cc2O[C@@H]1CN(C)C(=O)C1CCCCC1	0.1	115.2*	-51.2	x	102.2*	80.1	u	25.4
COc1cccc(S(=O)(=O)N(C)C[C@@H]2OCc3ccccc3-c3ccccc3C(=O)N([C@@H](C)CO)C[C@@H]2C)c1	0.0	105.0*	-66.5	x	30.3	-1.4	-4.3	8.1
